In ChEMBL document CHEMBL3877296, “Design, synthesis, and biological evaluation of novel alkylsulfanyl-1,2,4-triazoles as cis-restricted combretastatin A-4 analogues” (Eur J Med Chem, 2017):

Legend:
Sus scrofa = species on record: Sus scrofa; test: Inhibition of porcine brain tubulin polymerization at 10 uM in presence of GTP by spectrophotometric method relative to control
Summary of the method: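 Tubulin was purified from pig brain microtubule protein by three temperature-driven assembly/disassembly cycles, then phosphocellulose chromatography. Polymerization ran in PEM buffer (100 mM PIPES, 1 mM MgCl2, 1 mM EGTA) with 1 mM GTP and 5% glycerol at 37 °C, followed by light scattering at 340 nm. Percent inhibition came from plateau absorbance, with a DMSO negative control and a CA-4 reference run the same day.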

[1] = Cytotoxicity against human HT-29 cells assessed as growth inhibition after 48 hrs by MTT assay; assay type: functional, cell-based; settings: HT-29, 48 h
Summary of the method: (§1)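 Cells were kept in DMEM with 10% FBS and seeded at 5000 cells/well, then attached for 24 h at 37 °C. Compounds came from 20 mM DMSO stocks, serially diluted in medium, with 0.1% DMSO as vehicle control. After 48 h at 37 °C, MTT (5 mg/mL) was added for 4 h, formazan dissolved in DMSO and A570 read. IC50 was fitted from % inhibition versus control, mean of three independent experiments.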

[2] = Cytotoxicity against human HCT116 cells assessed as growth inhibition after 48 hrs by MTT assay; assay type: functional, cell-based; settings: HCT-116, 48 h; summary of the method: as §1
[3] = Cytotoxicity against human PC3 cells assessed as growth inhibition after 48 hrs by MTT assay; assay type: functional, cell-based; settings: PC-3, 48 h; summary of the method: as §1
[4] = Cytotoxicity against human HepG2 cells assessed as growth inhibition after 48 hrs by MTT assay; assay type: functional, cell-based; settings: HepG2, 48 h; summary of the method: as §1
[5] = Cell cycle arrest in human PC3 cells assessed as G2/M phase accumulation at 6 uM after 12 hrs by propidium iodide staining based flow cytometry (reference value: 15.81%); assay type: functional; settings: PC-3
Summary of the method: (§2)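 PC-3 cells were grown overnight in dishes to about 70% confluence, then exposed to three compound concentrations. Cells were trypsinized, washed in PBS, fixed overnight in 75% ice-cold ethanol, RNase-treated at 37 °C for 30 min, and stained with propidium iodide. Phase percentages (sub-G1, G0/G1, S, G2/M) were read by flow cytometry against untreated cells.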

[6] = Cell cycle arrest in human PC3 cells assessed as G2/M phase accumulation at 3 uM after 12 hrs by propidium iodide staining based flow cytometry (reference value: 15.81%); assay type: functional; settings: PC-3; summary of the method: as §2
[7] = Cell cycle arrest in human PC3 cells assessed as S phase accumulation at 3 uM after 12 hrs by propidium iodide staining based flow cytometry (reference value: 31.7%); assay type: functional; settings: PC-3; summary of the method: as §2
[8] = Cell cycle arrest in human PC3 cells assessed as S phase accumulation at 6 uM after 12 hrs by propidium iodide staining based flow cytometry (reference value: 31.7%); assay type: functional; settings: PC-3; summary of the method: as §2
[9] = Cell cycle arrest in human PC3 cells assessed as G0/G1 phase accumulation at 12 uM after 12 hrs by propidium iodide staining based flow cytometry (reference value: 51.58%); assay type: functional; settings: PC-3; summary of the method: as §2
[10] = Cell cycle arrest in human PC3 cells assessed as G2/M phase accumulation after 48 hrs by propidium iodide staining based flow cytometry; assay type: functional; settings: PC-3; summary of the method: as §2
[11] = Cell cycle arrest in human PC3 cells assessed as G2/M phase accumulation at 12 uM after 12 hrs by propidium iodide staining based flow cytometry (reference value: 15.81%); assay type: functional; settings: PC-3; summary of the method: as §2
[12] = Cell cycle arrest in human PC3 cells assessed as subG1 phase accumulation at 6 uM after 12 hrs by propidium iodide staining based flow cytometry (reference value: 0.29%); assay type: functional; settings: PC-3; summary of the method: as §2
[13] = Cell cycle arrest in human PC3 cells assessed as subG1 phase accumulation at 12 uM after 12 hrs by propidium iodide staining based flow cytometry (reference value: 0.29%); assay type: functional; settings: PC-3; summary of the method: as §2
[14] = Cell cycle arrest in human PC3 cells assessed as G0/G1 phase accumulation at 6 uM after 12 hrs by propidium iodide staining based flow cytometry (reference value: 51.58%); assay type: functional; settings: PC-3; summary of the method: as §2
[15] = Cell cycle arrest in human PC3 cells assessed as G0/G1 phase accumulation at 3 uM after 12 hrs by propidium iodide staining based flow cytometry (reference value: 51.58%); assay type: functional; settings: PC-3; summary of the method: as §2
[16] = Cell cycle arrest in human PC3 cells assessed as S phase accumulation at 12 uM after 12 hrs by propidium iodide staining based flow cytometry (reference value: 31.7%); assay type: functional; settings: PC-3; summary of the method: as §2
[17] = Cell cycle arrest in human PC3 cells assessed as subG1 phase accumulation at 3 uM after 12 hrs by propidium iodide staining based flow cytometry (reference value: 0.29%); assay type: functional; settings: PC-3; summary of the method: as §2

inhibition (Sus scrofa) [%] | Structure (SMILES) | IC50 [1] [µM] | IC50 [2] [µM] | IC50 [3] [µM] | IC50 [4] [µM] | further results
 | COc1ccc(-n2c(SCC(=O)c3ccc(OC)c(O)c3)nnc2-c2cc(OC)c(OC)c(OC)c2)cc1 | > 60 | > 60 | > 60 | > 60 | 
29 | COc1ccc(CSc2nnc(-c3cc(OC)c(OC)c(OC)c3)n2-c2ccc(OC)cc2)cc1 | > 60 | 49.6 | 40.3 | 41.1 | 
 | COc1ccc(-n2c(SC)nnc2-c2cc(OC)c(OC)c(OC)c2)cc1 | > 60 | > 60 | > 60 | > 60 | 
 | COc1cc(-c2nnc(SCc3ccccc3)n2-c2ccc(N(C)C)cc2)cc(OC)c1OC | > 60 | 54 | 55.8 | > 60 | 
17 | COc1cc(-c2nnc(SCC(=O)Nc3ccc(Cl)cc3)n2-c2ccc(N(C)C)cc2)cc(OC)c1OC | > 60 | 39.3 | > 60 | > 60 | 
31 | COc1ccc(-n2c(SCC(=O)Nc3ccc(Cl)cc3)nnc2-c2cc(OC)c(OC)c(OC)c2)cc1 | 58 | > 60 | 6.29 | > 60 | Activity [5]: 24.2%; Activity [6]: 20.1%; Activity [7]: 30.8%; Activity [8]: 31.7%; Activity [9]: 37.8%; Activity [10]: Dose-dependent effect; Activity [11]: 34.8%; Activity [12]: 0.62%; Activity [13]: 0.37%; Activity [14]: 46%; Activity [15]: 48%; Activity [16]: 27.1%; Activity [17]: 0.43%
 | COc1cc(-c2nnc(SCC(=O)C3CC3)n2-c2ccc(N(C)C)cc2)cc(OC)c1OC | > 60 | > 60 | 45.9 | > 60 | 
 | COc1ccc(C(=O)CSc2nnc(-c3cc(OC)c(OC)c(OC)c3)n2-c2ccc(N(C)C)cc2)cc1O | > 60 | > 100 | > 100 | > 100 | 
10 | COc1ccc(NC(=O)CSc2nnc(-c3cc(OC)c(OC)c(OC)c3)n2-c2ccc(OC)cc2)cc1 | 45.2 | > 60 | 25.8 | > 60 | 
 | CCOC(=O)CSc1nnc(-c2cc(OC)c(OC)c(OC)c2)n1-c1ccc(OC)cc1 | > 60 | > 60 | > 60 | > 60 | 
16 | COc1ccc(-n2c(SCc3ccccc3)nnc2-c2cc(OC)c(OC)c(OC)c2)cc1 | > 60 | 42.4 | 34.1 | > 60 | 
 | CCSc1nnc(-c2cc(OC)c(OC)c(OC)c2)n1-c1ccc(N(C)C)cc1 | > 60 | > 60 | 46.2 | > 60 | 
 | COc1ccc(-n2c(SCc3ccc(F)cc3)nnc2-c2cc(OC)c(OC)c(OC)c2)cc1 | 50.7 | 38.7 | 35 | 35 | 
21 | COc1cc(-c2nnc(SCc3ccc(C)cc3)n2-c2ccc(N(C)C)cc2)cc(OC)c1OC | 27.4 | > 60 | 37.3 | > 60 | 
 | COc1cc(-c2nnc(SCC(=O)c3ccc(F)cc3)n2-c2ccc(N(C)C)cc2)cc(OC)c1OC | 78 | 31.1 | 42.3 | > 60 | 
26 | COc1cc(-c2nnc(SCC(=O)c3ccc4ccccc4c3)n2-c2ccc(N(C)C)cc2)cc(OC)c1OC | > 60 | 54.5 | 18.1 | > 60 | 

inhibition (Sus scrofa) [%] | Structure (SMILES) | IC50 [1] [µM] | IC50 [2] [µM] | IC50 [3] [µM] | IC50 [4] [µM] | further results
 | COc1ccc(NC(=O)CSc2nnc(-c3cc(OC)c(OC)c(OC)c3)n2-c2ccc(N(C)C)cc2)cc1 | 51.4 | > 60 | 56.1 | > 60 | 
 | CCSc1nnc(-c2cc(OC)c(OC)c(OC)c2)n1-c1ccc(OC)cc1 | > 60 | > 60 | 57.7 | > 60 | 
 | COc1ccc(-n2c(S)nnc2-c2cc(OC)c(OC)c(OC)c2)cc1 | > 60 | > 60 | > 60 | 57.5 | 
49 | COc1ccc(CSc2nnc(-c3cc(OC)c(OC)c(OC)c3)n2-c2ccc(N(C)C)cc2)cc1 | > 60 | 1.15 | > 60 | > 60 | 
 | CCOC(=O)CSc1nnc(-c2cc(OC)c(OC)c(OC)c2)n1-c1ccc(N(C)C)cc1 | 28.8 | > 60 | > 60 | > 60 | 
15 | COc1ccc(-n2c(SCc3ccc(C)cc3)nnc2-c2cc(OC)c(OC)c(OC)c2)cc1 | > 60 | 33.3 | 56.5 | 31.6 | 
30 | COc1ccc(C(=O)CSc2nnc(-c3cc(OC)c(OC)c(OC)c3)n2-c2ccc(OC)cc2)cc1 | > 60 | > 60 | > 60 | 18.1 | 
 | COc1cc(-c2nnc(SCc3ccc(F)cc3)n2-c2ccc(N(C)C)cc2)cc(OC)c1OC | 44.3 | > 60 | 46.5 | 26.4 | 
 | COc1ccc(-n2c(SCC(=O)c3ccccc3)nnc2-c2cc(OC)c(OC)c(OC)c2)cc1 | > 60 | > 60 | > 60 | 16.2 | 
12 | COc1ccc(-n2c(SCC(=O)c3ccc(F)cc3)nnc2-c2cc(OC)c(OC)c(OC)c2)cc1 | 42.5 | > 60 | 58.2 | 10.7 | 
 | COc1cc(-c2nnc(S)n2-c2ccc(N(C)C)cc2)cc(OC)c1OC | > 60 | > 60 | > 60 | > 60 | 
16 | COc1cc(-c2nnc(SCC(=O)c3ccccc3)n2-c2ccc(N(C)C)cc2)cc(OC)c1OC | 45.1 | 42.5 | 38.6 | 18.9 | 
36 | COc1ccc(-n2c(SCC(=O)C3CC3)nnc2-c2cc(OC)c(OC)c(OC)c2)cc1 | > 60 | > 60 | 37.2 | > 60 | 
 | COc1cc(-c2nnc(SC)n2-c2ccc(N(C)C)cc2)cc(OC)c1OC | > 60 | > 60 | > 60 | > 60 | 
38 | COc1ccc(C(=O)CSc2nnc(-c3cc(OC)c(OC)c(OC)c3)n2-c2ccc(N(C)C)cc2)cc1 | 64 | > 60 | 22 | 18.8 | 
 | COc1ccc(-n2c(SCC(=O)c3ccc4ccccc4c3)nnc2-c2cc(OC)c(OC)c(OC)c2)cc1 | 53.4 | > 60 | > 60 | > 60 | 

Structure (SMILES) | inhibition (Sus scrofa) [%] | IC50 [1] [µM] | IC50 [2] [µM] | IC50 [3] [µM] | IC50 [4] [µM] | further results
COc1ccc(/C=C\c2cc(OC)c(OC)c(OC)c2)cc1O [COMBRETASTATIN A4] | 80 | 1.96 | 6.1 | 22 | 5.29 | 
